Screening data (PubChem)
These entries were drawn from the full list.
Apaf1 activ: activates human Apaf-1 apoptosome | 0.31% of 330,000 active | O14727 | activity change, negative = activation, % at 20 µM | AID 489031 | Apaf-1 apoptosome caspase-3 activation, DEVD-Rh110 fluorescence; active compounds read low;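 active = activity change at or below -40% at 20 µM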
Target sequence (O14727 whole entry, looked up): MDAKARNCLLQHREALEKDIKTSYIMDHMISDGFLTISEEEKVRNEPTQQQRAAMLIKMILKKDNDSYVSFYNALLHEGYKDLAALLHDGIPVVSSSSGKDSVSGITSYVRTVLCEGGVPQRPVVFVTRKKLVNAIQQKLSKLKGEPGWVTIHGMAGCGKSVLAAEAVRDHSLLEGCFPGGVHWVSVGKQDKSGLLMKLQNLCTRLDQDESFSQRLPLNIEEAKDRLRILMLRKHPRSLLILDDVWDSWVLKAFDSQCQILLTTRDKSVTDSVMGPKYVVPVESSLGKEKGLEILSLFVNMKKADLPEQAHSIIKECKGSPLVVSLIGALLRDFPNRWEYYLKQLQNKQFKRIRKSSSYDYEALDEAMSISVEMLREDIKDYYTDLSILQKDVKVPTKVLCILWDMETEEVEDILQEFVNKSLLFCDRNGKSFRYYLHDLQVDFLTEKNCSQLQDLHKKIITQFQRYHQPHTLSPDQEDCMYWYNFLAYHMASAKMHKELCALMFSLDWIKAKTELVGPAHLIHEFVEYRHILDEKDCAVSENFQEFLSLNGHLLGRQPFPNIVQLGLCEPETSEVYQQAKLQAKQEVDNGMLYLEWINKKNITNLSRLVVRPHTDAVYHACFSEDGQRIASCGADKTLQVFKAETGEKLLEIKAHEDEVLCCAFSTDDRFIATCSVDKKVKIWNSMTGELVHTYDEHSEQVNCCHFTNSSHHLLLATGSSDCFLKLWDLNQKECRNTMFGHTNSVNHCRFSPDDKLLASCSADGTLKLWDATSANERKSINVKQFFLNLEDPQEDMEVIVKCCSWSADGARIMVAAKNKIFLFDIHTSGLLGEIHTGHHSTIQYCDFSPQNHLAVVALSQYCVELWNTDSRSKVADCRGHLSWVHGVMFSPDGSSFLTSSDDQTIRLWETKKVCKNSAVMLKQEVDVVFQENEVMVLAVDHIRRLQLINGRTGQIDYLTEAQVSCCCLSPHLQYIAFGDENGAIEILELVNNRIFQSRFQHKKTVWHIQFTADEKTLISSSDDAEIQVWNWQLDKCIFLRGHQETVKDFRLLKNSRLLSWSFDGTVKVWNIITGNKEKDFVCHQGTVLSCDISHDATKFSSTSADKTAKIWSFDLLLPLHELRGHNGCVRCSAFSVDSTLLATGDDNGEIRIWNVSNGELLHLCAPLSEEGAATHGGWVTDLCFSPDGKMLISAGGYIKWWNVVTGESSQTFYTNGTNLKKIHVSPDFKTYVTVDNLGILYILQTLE
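Assay system – biochemical Apaf-1 apoptosome reconstitution · Medium – 20 mM HEPES buffer, pH 7.5, containing CHAPS and BSA · Incubation – 30 min preincubation, 50 min reaction, room temperature · Measured by – Caspase-3-released Rh110 fluorescence, 540 nm emission, 480 nm excitation · Read-out – Caspase-3 cleavage activity downstream of Apaf-1 activation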
Rh110 act interf: interferes with Rh110 fluorescence, flagging false Apaf-1 activators; AID 504616; 980 tested, under 10 active; shares compounds with Apaf1 activ; fluorescence interference (activity change), % at 20 µM, hits read low; Rh110 fluorescence interference, quenched caspase reaction, Ex480/Em540;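 active = mean activity change at or below -40% when tested at 20 µM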
Apaf-1 act conf: Apaf-1 (human) activation, single-dose confirmed; shares compounds with Apaf1 activ; 5% of 980 active; activity change, negative = activation, % at 20 µM; AID 504617; reconstituted apoptosome caspase-3 activity, DEVD-Rh110 fluorescence; active compounds read low;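 active = mean activity change at or below -40%, meaning activation of 40% or more, at 20 µM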
Of the large screens only hits and unclear results are named; the others gave an inactive call (follow-up assays come after a bar, where shown).

CCC(C)(C)C1CCc2c(sc(N)c2C(N)=O)C1 (stereo unspecified)	Apaf1 activ -47.9 | Rh110 act interf inactive | Apaf-1 act conf inactive
COC(=O)CCC(=O)OC1(C)C(=O)C2=CN(CCCOC(C)C)C(c3ccc(OC)cc3)=CC2=C(Br)C1=O (stereo unspecified)	none
Cc1cc(N(CCO)CCO)ccc1N=Nc1cc(F)ccc1F	none
COc1ccc(C(=O)/C=C/N(C)C)cc1OC	Apaf1 activ -106.8 | Rh110 act interf inactive | Apaf-1 act conf inactive
COC(=O)CCC(=O)N1CN2CN(C(=O)CCC(=O)OC)CC([N+](=O)[O-])(C2)C1	Apaf1 activ -152.2 | Rh110 act interf inactive | Apaf-1 act conf inactive
CS(=O)(=O)N(CC(=O)Nc1ccccc1C(=O)N1CCOCC1)c1cccc(F)c1	Apaf1 activ -57 | Rh110 act interf inactive | Apaf-1 act conf inactive
CN1CCN(c2nc(-c3ccc(C(C)(C)C)cc3)nc3ccccc23)CC1	none
Cc1ccc(NC(=S)Nc2cccc3ccccc23)cc1F	none
Nc1scc2c(C(=O)N/N=C/c3ccc(Cl)cc3)nn(-c3ccccc3)c(=O)c12	none
COc1ccc(-c2csc(-c3ccc(O)cc3)n2)cc1	Apaf1 activ -115.7 | Rh110 act interf inactive | Apaf-1 act conf inactive
NC(=O)c1cc(N)ccc1N1CCCC1	none
Cc1[nH]n(-c2ccccc2)c(=O)c1/C=N/N(C)c1ccccc1	none
COc1ccc(C[C@H]2CN3C(=NC[C@@H]3C(C)C)N2CCNC(=O)c2ccc(C)c(Br)c2)cc1	none
COc1ccccc1C(C)NC(=O)C1CCN(S(=O)(=O)c2cccs2)CC1 (stereo unspecified)	Apaf1 activ -53 | Rh110 act interf inactive | Apaf-1 act conf inactive
O=C1c2ccccc2-c2c1nc1c([n+]2[O-])CCCC1	none
CCN(CC)C(=O)Cn1cc(S(=O)(=O)CC(=O)N2CCOCC2)c2ccccc21	Apaf1 activ -56 | Rh110 act interf inactive | Apaf-1 act conf inactive
CCCCn1c(NC(=O)c2ccccc2Cl)c(C#N)c2nc3ccccc3nc21	none
Cc1cc2cc(CNS(=O)(=O)c3ccccc3)ccc2n1C	none
CN1CCN(C2=C(Cl)C(=O)C(c3cnc(N4CCCCC4)s3)=C(Cl)C2=O)CC1	none
CC(C)(C)NC(=O)NC(=O)COC(=O)c1nc(-c2ccccc2)n(-c2cccc(C(F)(F)F)c2)n1	Apaf1 activ -47 | Rh110 act interf inactive | Apaf-1 act conf inactive
CC(C)(C)c1ccc(S(=O)(=O)/N=C2\C=C(NS(=O)(=O)c3ccccc3)C(=O)c3ccccc32)cc1	none
COc1cccc2c3c(c(=O)[nH]c12)CCC(C)(C)O3	Apaf1 activ -63.4 | Rh110 act interf inactive | Apaf-1 act conf inactive
CC(=O)O[C@]1(C(C)=O)CC[C@H]2[C@@H]3C[C@H](C)C4=CC(=O)CC[C@]4(C)[C@H]3CC[C@@]21C	none
CN(C)c1ccc(NC2=C(Cl)C(=O)c3ccccc3C2=O)cc1	none
CC1CC(C)(C)CC2(C1)NC(=O)N(CC(=O)Nc1ccc3[nH]c(=O)[nH]c3c1)C2=O (stereo unspecified)	none
COc1ccc(S(=O)(=O)NCc2ccc3c(c2)cc(C)n3C)cc1	none
COc1ccc(OCc2nnc(SCC(=O)NC3CC3)n2C)cc1	Apaf1 activ -96 | Rh110 act interf inactive | Apaf-1 act conf inactive
COc1ccc(CN=Cc2[nH]c3ccc(Br)c(Cl)c3c2O)cc1	none
Cc1noc(C)c1COC(=O)C1COc2ccccc2O1 (stereo unspecified)	Apaf1 activ -72.6 | Rh110 act interf inactive | Apaf-1 act conf inactive
CC(=O)[C@@H]1[C@@H]2C(=O)N(c3ccc(F)c(Cl)c3)C(=O)[C@@H]2C2c3ccccc3C=CN21 (stereo partly specified)	none
CCn1c2ccccc2c2cc(NC(C)=O)ccc21	Apaf1 activ -225.6 | Rh110 act interf inactive | Apaf-1 act conf inactive
COc1cccc(OC)c1-c1nn2c(-c3cc(-c4ccccc4)n[nH]3)nnc2s1	none
COc1cccc(CN(C)C(=O)c2cc(S(=O)(=O)N3CCCCCC3)ccc2OC)c1	none
CCOC(=O)C1(CCOc2ccccc2)CCN(CC(O)CO)CC1 (stereo unspecified)	Apaf1 activ -53 | Rh110 act interf inactive | Apaf-1 act conf inactive
O=C(OCc1nc2ccccc2s1)c1ccc([N+](=O)[O-])o1	none
O=C(CCC1N=C2c3ccccc3N=C(SCc3ccc(Cl)cc3)N2C1=O)NCc1ccco1 (stereo unspecified)	none
Cc1cc(C)nc(NS(=O)(=O)c2ccc(N)cc2)n1	none
CN1CCN(CCCN2c3ccccc3Sc3ccc(C(F)(F)F)cc32)CC1	none
O=C1C=C(c2ccc(OC(F)(F)F)cc2)C[C@@H](c2ccc(F)cc2)C1	none
COC(=O)CCCC1=CC2=C(c3ccccc3)C(=O)C(C)(OC(=O)C3CCCC3)C(=O)C2=CN1CC(C)C (stereo unspecified)	none
CCCCCCCCCCCCCCCC[n+]1cccc2ccccc21	none
Nc1ccc(N(CCO)CCO)cc1	none
CCN(CC)CCN(C(=O)c1ccc2c(c1)CCCC2)c1nc2cc(OC)c(OC)cc2s1	none
COc1cccc(C(c2c(C)[nH]n(-c3ccccc3)c2=O)c2c(C)[nH]n(-c3ccccc3)c2=O)c1OC	none
CCOc1ccccc1NC(=O)COc1ccc2ccc(=O)oc2c1	Apaf1 activ -87 | Rh110 act interf inactive | Apaf-1 act conf inactive
NS(=O)(=O)c1ccc(Cc2ncc(C(F)(F)F)cc2Cl)s1	Apaf1 activ -40 | Rh110 act interf inactive | Apaf-1 act conf inactive
O=C(c1ccc(Cn2c(=O)[nH]c3ccccc3c2=O)cc1)N1CCN(c2ccc(Cl)cc2)CC1	none
CCN1CCc2c(sc(NC(=O)c3ccc4ccccc4c3)c2C(N)=O)C1	none
Cc1ccc2c(c1)c1ccc3c(c1n2C)C(=O)C=CC3=O	none
CCN1CCN(Cc2ccc(NC(=O)c3ccc(C)c(NC(=O)c4csc(-c5ccncc5)n4)c3)cc2C(F)(F)F)CC1	none
Cc1ccc(C2(C)NC(=O)N(CC(=O)Nc3ccc4[nH]c(=O)[nH]c4c3)C2=O)cc1 (stereo unspecified)	Apaf1 activ -58.2 | Rh110 act interf inactive | Apaf-1 act conf inactive
Cc1ccc(NC(=O)C(C)N2C(=O)C3C4CC(C(Br)C4Br)C3C2=O)cc1 (stereo unspecified)	Apaf1 activ -419.1 | Rh110 act interf inactive | Apaf-1 act conf inactive
COc1cccc(CNC(=O)CN2C(=O)COc3ccc(S(=O)(=O)N4CCCC4)cc32)c1	Apaf1 activ -82 | Rh110 act interf inactive | Apaf-1 act conf inactive
CC(C)CC(=O)NC(=S)Nc1ccccc1F	Apaf1 activ -79.7 | Rh110 act interf inactive | Apaf-1 act conf inactive
CCCCn1c(N)c(N(CC)C(=O)CN2C(=O)NC(C)(c3ccccc3)C2=O)c(=O)[nH]c1=O (stereo unspecified)	Apaf1 activ -441 | Rh110 act interf inactive | Apaf-1 act conf inactive
Nc1ccc2ncccc2c1	none
COc1cccc(CN(C)C(=O)c2ccc(C)c(S(=O)(=O)N3CCCCC3)c2)c1	none
